Converted amounts (≈) assume the structure as drawn. The source made the active and inactive calls. No cut-off for these calls is given here.
Tests used:
Escherichia coli = experiment: Antibacterial activity against Escherichia coli ATCC 25922 after 24 hrs by broth microdilution method; type: functional; conditions: ATCC 25922, 24 h
Method in brief: (§1)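 Broth microdilution run to the standard NCCLS-recommended procedure, applied to all newly synthesized compounds, with a panel that included four Gram-positive strains.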

Staphylococcus aureus [1] = experiment: Antibacterial activity against penicillin-resistant Staphylococcus aureus after 24 hrs by broth microdilution method; type: functional
Staphylococcus aureus [2] = experiment: Antibacterial activity against methicillin-resistant Staphylococcus aureus ATCC 43300 after 24 hrs by broth microdilution method; type: functional; conditions: ATCC 43300, 24 h
Bacillus subtilis = experiment: Antibacterial activity against Bacillus subtilis ATCC 9372 after 24 hrs by broth microdilution method; type: functional; conditions: ATCC 9372, 24 h; method in brief: as §1
Staphylococcus aureus [3] = experiment: Antibacterial activity against Staphylococcus aureus ATCC 25923 after 24 hrs by broth microdilution method; type: functional; conditions: ATCC 25923, 24 h; method in brief: as §1
Klebsiella pneumoniae = experiment: Antibacterial activity against Klebsiella pneumoniae ATCC 700603 after 24 hrs by broth microdilution method; type: functional; conditions: Klebsiella pneumoniae, 700603, 24 h; method in brief: as §1
[4] = target: T1, Cell division protein FtsZ (Bacillus subtilis) (UniProt A5Z1V5); experiment: Inhibition of FtsZ in Bacillus subtilis ATCC 9372 assessed as filamentation
T1 sequence (whole entry): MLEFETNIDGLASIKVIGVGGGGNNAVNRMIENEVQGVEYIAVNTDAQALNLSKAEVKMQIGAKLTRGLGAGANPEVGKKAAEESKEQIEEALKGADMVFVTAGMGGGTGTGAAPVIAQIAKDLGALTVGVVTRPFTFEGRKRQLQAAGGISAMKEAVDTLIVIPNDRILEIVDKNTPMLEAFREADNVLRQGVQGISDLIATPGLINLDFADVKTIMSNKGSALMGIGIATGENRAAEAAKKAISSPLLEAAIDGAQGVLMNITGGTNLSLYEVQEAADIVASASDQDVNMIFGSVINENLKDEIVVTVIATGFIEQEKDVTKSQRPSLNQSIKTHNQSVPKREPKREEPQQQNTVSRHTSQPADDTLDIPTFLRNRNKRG

[5] = target: T2, Cell division protein FtsZ (Staphylococcus aureus) (UniProt P0A031); experiment: Inhibition of FtsZ in Staphylococcus aureus assessed as ballooning
T2 sequence (whole entry): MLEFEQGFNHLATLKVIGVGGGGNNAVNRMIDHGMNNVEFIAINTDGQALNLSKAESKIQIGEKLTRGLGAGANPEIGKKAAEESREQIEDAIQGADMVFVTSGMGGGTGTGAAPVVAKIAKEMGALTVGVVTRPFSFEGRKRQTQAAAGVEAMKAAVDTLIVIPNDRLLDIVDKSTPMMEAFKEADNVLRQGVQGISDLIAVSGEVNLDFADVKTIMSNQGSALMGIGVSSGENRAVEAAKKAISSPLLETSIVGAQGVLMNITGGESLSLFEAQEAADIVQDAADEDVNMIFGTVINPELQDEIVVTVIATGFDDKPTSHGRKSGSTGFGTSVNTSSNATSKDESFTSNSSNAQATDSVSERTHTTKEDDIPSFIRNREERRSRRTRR

## CCCCC(CC)COc1cccc(C(N)=O)c1 (racemic)
Escherichia coli
  MIC: > 64 µg/mL
Staphylococcus aureus [1]
  MIC: 16 µg/mL (≈ 64.2 µM)
Staphylococcus aureus [2]
  MIC: 16 µg/mL (≈ 64.2 µM)
Bacillus subtilis
  MIC: 16 µg/mL (≈ 64.2 µM)
Staphylococcus aureus [3]
  MIC: 16 µg/mL (≈ 64.2 µM)
Klebsiella pneumoniae
  MIC: 8 µg/mL (≈ 32.1 µM)

## CCCCC(CC)COc1cccc(-c2cnn(C)n2)c1 (stereo not drawn)
Escherichia coli
  MIC: > 64 µg/mL
Staphylococcus aureus [1]
  MIC: > 64 µg/mL
Staphylococcus aureus [2]
  MIC: > 64 µg/mL
Bacillus subtilis
  MIC: > 64 µg/mL
Staphylococcus aureus [3]
  MIC: > 64 µg/mL
Klebsiella pneumoniae
  MIC: > 64 µg/mL

## CCOc1cccc(-c2c[nH]nn2)c1
Escherichia coli
  MIC: > 64 µg/mL
Staphylococcus aureus [1]
  MIC: > 64 µg/mL
Staphylococcus aureus [2]
  MIC: > 64 µg/mL
Bacillus subtilis
  MIC: > 64 µg/mL
Staphylococcus aureus [3]
  MIC: > 64 µg/mL
Klebsiella pneumoniae
  MIC: > 64 µg/mL

## Clc1ccc(OCCCCOc2cccc(-c3c[nH]nn3)c2)cc1
Escherichia coli
  MIC: > 64 µg/mL
Staphylococcus aureus [1]
  MIC: > 64 µg/mL
Staphylococcus aureus [2]
  MIC: > 64 µg/mL
Bacillus subtilis
  MIC: > 64 µg/mL
Staphylococcus aureus [3]
  MIC: > 64 µg/mL
Klebsiella pneumoniae
  MIC: > 64 µg/mL

## Clc1cccc(COc2cccc(Cn3cnnn3)c2)c1
Escherichia coli
  MIC: > 64 µg/mL
Staphylococcus aureus [1]
  MIC: > 64 µg/mL
Staphylococcus aureus [2]
  MIC: > 64 µg/mL
Bacillus subtilis
  MIC: > 64 µg/mL
Staphylococcus aureus [3]
  MIC: > 64 µg/mL
Klebsiella pneumoniae
  MIC: > 64 µg/mL

## CCCCC(CC)COc1cccc(Cn2cncn2)c1 (racemic)
Escherichia coli
  MIC: > 64 µg/mL
Staphylococcus aureus [1]
  MIC: 32 µg/mL (≈ 111 µM)
Staphylococcus aureus [2]
  MIC: 32 µg/mL (≈ 111 µM)
Bacillus subtilis
  MIC: 16 µg/mL (≈ 55.7 µM)
Staphylococcus aureus [3]
  MIC: 16 µg/mL (≈ 55.7 µM)
Klebsiella pneumoniae
  MIC: 16 µg/mL (≈ 55.7 µM)
[4]
  inhibition: inactive
[5]
  inhibition: Active

## Fc1ccc(OCCCCOc2ccc(Cl)cc2)c(F)c1-c1c[nH]nn1
Escherichia coli
  MIC: > 64 µg/mL
Staphylococcus aureus [1]
  MIC: > 64 µg/mL
Staphylococcus aureus [2]
  MIC: > 64 µg/mL
Bacillus subtilis
  MIC: > 64 µg/mL
Staphylococcus aureus [3]
  MIC: > 64 µg/mL
Klebsiella pneumoniae
  MIC: > 64 µg/mL

## CCCCC(CC)COc1cccc(-c2n[nH]c(=O)o2)c1 (racemic)
Escherichia coli
  MIC: > 64 µg/mL
Staphylococcus aureus [1]
  MIC: 8 µg/mL (≈ 27.6 µM)
Staphylococcus aureus [2]
  MIC: 8 µg/mL (≈ 27.6 µM)
Bacillus subtilis
  MIC: 4 µg/mL (≈ 13.8 µM)
Staphylococcus aureus [3]
  MIC: 4 µg/mL (≈ 13.8 µM)
Klebsiella pneumoniae
  MIC: 4 µg/mL (≈ 13.8 µM)
[4]
  inhibition: inactive
[5]
  inhibition: Active

## CCCCC(CC)COc1ccccc1-c1c[nH]nn1 (stereo not drawn)
Escherichia coli
  MIC: > 64 µg/mL
Staphylococcus aureus [1]
  MIC: 8 µg/mL (≈ 29.3 µM)
Staphylococcus aureus [2]
  MIC: 8 µg/mL (≈ 29.3 µM)
Bacillus subtilis
  MIC: 8 µg/mL (≈ 29.3 µM)
Staphylococcus aureus [3]
  MIC: 8 µg/mL (≈ 29.3 µM)
Klebsiella pneumoniae
  MIC: 8 µg/mL (≈ 29.3 µM)
[4]
  inhibition: inactive
[5]
  inhibition: Active

## NC(=O)c1c(F)ccc(OCC2COc3ccc(Cl)cc3O2)c1F (stereo not drawn)
Staphylococcus aureus [2]
  MIC: 0.5 µg/mL (≈ 1.41 µM)

## Fc1ccc(OCc2cccc(Cl)c2)c(F)c1-c1c[nH]nn1
Escherichia coli
  MIC: > 64 µg/mL
Staphylococcus aureus [1]
  MIC: 16 µg/mL (≈ 49.7 µM)
Staphylococcus aureus [2]
  MIC: 8 µg/mL (≈ 24.9 µM)
Bacillus subtilis
  MIC: 16 µg/mL (≈ 49.7 µM)
Staphylococcus aureus [3]
  MIC: 16 µg/mL (≈ 49.7 µM)
Klebsiella pneumoniae
  MIC: > 64 µg/mL

## Cc1ccc(COc2cccc(Cn3cncn3)c2)cc1
Escherichia coli
  MIC: > 64 µg/mL
Staphylococcus aureus [1]
  MIC: > 64 µg/mL
Staphylococcus aureus [2]
  MIC: > 64 µg/mL
Bacillus subtilis
  MIC: > 64 µg/mL
Staphylococcus aureus [3]
  MIC: > 64 µg/mL
Klebsiella pneumoniae
  MIC: > 64 µg/mL

## Clc1cccc(COc2cccc(-c3c[nH]nn3)c2)c1
Escherichia coli
  MIC: > 64 µg/mL
Staphylococcus aureus [1]
  MIC: 32 µg/mL (≈ 112 µM)
Staphylococcus aureus [2]
  MIC: 16 µg/mL (≈ 56 µM)
Bacillus subtilis
  MIC: 16 µg/mL (≈ 56 µM)
Staphylococcus aureus [3]
  MIC: 16 µg/mL (≈ 56 µM)
Klebsiella pneumoniae
  MIC: 16 µg/mL (≈ 56 µM)

## CCCCC(CC)COc1cccc(-c2cnnn2C)c1 (stereo not drawn)
Escherichia coli
  MIC: > 64 µg/mL
Staphylococcus aureus [1]
  MIC: > 64 µg/mL
Staphylococcus aureus [2]
  MIC: > 64 µg/mL
Bacillus subtilis
  MIC: 64 µg/mL (≈ 223 µM)
Staphylococcus aureus [3]
  MIC: 64 µg/mL (≈ 223 µM)
Klebsiella pneumoniae
  MIC: 16 µg/mL (≈ 55.7 µM)

## CCCCC(CC)COc1ccc(F)c(C(N)=O)c1F (stereo not drawn)
Escherichia coli
  MIC: > 64 µg/mL
Staphylococcus aureus [1]
  MIC: 8 µg/mL (≈ 28 µM)
Staphylococcus aureus [2]
  MIC: 2 to 4 µg/mL (≈ 7.01 to 14 µM)
Bacillus subtilis
  MIC: 2 µg/mL (≈ 7.01 µM)
Staphylococcus aureus [3]
  MIC: 4 µg/mL (≈ 14 µM)
Klebsiella pneumoniae
  MIC: 4 µg/mL (≈ 14 µM)

## Cc1cccc(COc2cccc(Cn3cncn3)c2)c1
Escherichia coli
  MIC: > 64 µg/mL
Staphylococcus aureus [1]
  MIC: > 64 µg/mL
Staphylococcus aureus [2]
  MIC: > 64 µg/mL
Bacillus subtilis
  MIC: > 64 µg/mL
Staphylococcus aureus [3]
  MIC: > 64 µg/mL
Klebsiella pneumoniae
  MIC: > 64 µg/mL

## O=c1[nH]nc(-c2cccc(OCc3ccccc3)c2)o1
Escherichia coli
  MIC: > 64 µg/mL
Staphylococcus aureus [1]
  MIC: > 64 µg/mL
Staphylococcus aureus [2]
  MIC: > 64 µg/mL
Bacillus subtilis
  MIC: > 64 µg/mL
Staphylococcus aureus [3]
  MIC: > 64 µg/mL
Klebsiella pneumoniae
  MIC: > 64 µg/mL

## CCCCCCCCOc1cccc(-c2c[nH]nn2)c1
Escherichia coli
  MIC: > 64 µg/mL
Staphylococcus aureus [1]
  MIC: 4 µg/mL (≈ 14.6 µM)
Staphylococcus aureus [2]
  MIC: 4 µg/mL (≈ 14.6 µM)
Bacillus subtilis
  MIC: 2 µg/mL (≈ 7.32 µM)
Staphylococcus aureus [3]
  MIC: 4 µg/mL (≈ 14.6 µM)
Klebsiella pneumoniae
  MIC: 4 µg/mL (≈ 14.6 µM)
[4]
  inhibition: inactive
[5]
  inhibition: Active

## Cc1cccc(COc2cccc(-c3c[nH]nn3)c2)c1
Escherichia coli
  MIC: > 64 µg/mL
Staphylococcus aureus [1]
  MIC: 32 µg/mL (≈ 121 µM)
Staphylococcus aureus [2]
  MIC: 16 µg/mL (≈ 60.3 µM)
Bacillus subtilis
  MIC: 32 µg/mL (≈ 121 µM)
Staphylococcus aureus [3]
  MIC: 32 µg/mL (≈ 121 µM)
Klebsiella pneumoniae
  MIC: 32 µg/mL (≈ 121 µM)

## Fc1cccc(COc2ccc(F)c(-c3c[nH]nn3)c2F)c1
Escherichia coli
  MIC: > 64 µg/mL
Staphylococcus aureus [1]
  MIC: 64 µg/mL (≈ 210 µM)
Staphylococcus aureus [2]
  MIC: > 64 µg/mL
Bacillus subtilis
  MIC: > 64 µg/mL
Staphylococcus aureus [3]
  MIC: 64 µg/mL (≈ 210 µM)
Klebsiella pneumoniae
  MIC: > 64 µg/mL

Reference: ChEMBL document CHEMBL4184277, “Substitution of terminal amide with 1H-1,2,3-triazole: Identification of unexpected class of potent antibacterial agents” (2018)
